# Key:
# P2Y purinoceptor 4 [1] = target: T1, P2Y purinoceptor 4 (Homo sapiens, UniProt P51582); assay: Antagonist activity at human P2Y4 receptor transfected in human 1321N1 cells assessed as inhibition of UTP-activated intracellular calcium mobilization preincubated for 30 mins followed by UTP addition by fluo-4-dye based fluorescence assay; assay type: functional, cell-based
# Summary of the method: (§1)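 1321N1 astrocytoma cells stably expressing the human P2Y subtype, grown in DMEM with 10 % FCS and 200 μg/mL G418 at 37 °C. Plated 50,000 cells/well about 24 h before testing. Cells loaded with fluo-4 AM for 1 h, then placed in HBSS and preincubated 30 min with compound. Agonist was injected at about EC80: ADP 500 nM (P2Y1), UTP 500 nM (P2Y2, P2Y4), UDP 750 nM (P2Y6). Fluorescence read at ex 488/em 525 nm. At least three independent experiments in duplicate. IC50 obtained by nonlinear regression.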
# P2Y purinoceptor 1 [2] = target: T2, P2Y purinoceptor 1 (Homo sapiens, UniProt P47900); assay: Antagonist activity at human P2Y1 receptor transfected in human 1321N1 cells assessed as inhibition of ADP-activated intracellular calcium mobilization preincubated for 30 mins followed by ADP addition by fluo-4-dye based fluorescence assay; assay type: functional, cell-based; summary of the method: as §1
# T2 sequence (P47900 whole entry): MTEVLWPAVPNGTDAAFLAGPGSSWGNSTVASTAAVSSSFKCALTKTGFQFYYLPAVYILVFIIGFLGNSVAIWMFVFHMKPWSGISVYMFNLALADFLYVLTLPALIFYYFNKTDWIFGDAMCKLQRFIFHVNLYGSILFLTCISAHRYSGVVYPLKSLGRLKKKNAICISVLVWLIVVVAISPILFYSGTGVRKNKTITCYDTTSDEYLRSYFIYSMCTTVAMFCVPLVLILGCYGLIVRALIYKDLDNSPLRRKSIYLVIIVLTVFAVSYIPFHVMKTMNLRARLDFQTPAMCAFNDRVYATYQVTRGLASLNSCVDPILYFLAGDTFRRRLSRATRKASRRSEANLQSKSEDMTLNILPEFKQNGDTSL
# P2Y purinoceptor 6 [3] = target: T3, P2Y purinoceptor 6 (Homo sapiens, UniProt Q15077); assay: Antagonist activity at human P2Y6 receptor transfected in human 1321N1 cells assessed as inhibition of UDP-activated intracellular calcium mobilization preincubated for 30 mins followed by UDP addition by fluo-4-dye based fluorescence assay; assay type: functional, cell-based; summary of the method: as §1
# T3 sequence (Q15077 whole entry): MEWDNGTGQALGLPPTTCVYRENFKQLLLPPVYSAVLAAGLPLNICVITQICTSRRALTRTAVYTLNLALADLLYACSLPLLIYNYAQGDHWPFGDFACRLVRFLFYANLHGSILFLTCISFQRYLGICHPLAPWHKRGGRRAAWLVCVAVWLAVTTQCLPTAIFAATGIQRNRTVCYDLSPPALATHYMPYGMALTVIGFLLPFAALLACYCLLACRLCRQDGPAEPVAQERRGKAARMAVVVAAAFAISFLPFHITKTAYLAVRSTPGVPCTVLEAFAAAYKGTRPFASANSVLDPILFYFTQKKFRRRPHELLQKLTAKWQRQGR
# P2Y purinoceptor 2 = P2Y purinoceptor 2 (Homo sapiens, UniProt P41231); assay: Antagonist activity at human P2Y2 receptor transfected in human 1321N1 cells assessed as inhibition of UTP-activated intracellular calcium mobilization preincubated for 30 mins followed by UTP addition by fluo-4-dye based fluorescence assay; assay type: functional, cell-based; summary of the method: as §1
# P2Y purinoceptor 2, sequence (P41231 whole entry): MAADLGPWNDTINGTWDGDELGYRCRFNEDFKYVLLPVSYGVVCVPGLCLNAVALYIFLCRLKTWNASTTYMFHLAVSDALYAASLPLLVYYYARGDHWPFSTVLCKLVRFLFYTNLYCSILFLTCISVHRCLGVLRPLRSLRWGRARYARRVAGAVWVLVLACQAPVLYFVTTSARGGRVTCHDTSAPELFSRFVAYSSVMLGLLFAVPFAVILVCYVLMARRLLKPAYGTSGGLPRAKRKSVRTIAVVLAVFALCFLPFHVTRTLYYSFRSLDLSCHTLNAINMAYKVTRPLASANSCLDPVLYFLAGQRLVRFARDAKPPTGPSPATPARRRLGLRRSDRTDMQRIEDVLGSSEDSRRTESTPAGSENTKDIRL
# P2Y purinoceptor 12 = P2Y purinoceptor 12 (Homo sapiens, UniProt Q9H244); assay: Antagonist activity at human P2Y12 receptor expressed in CHO cells assessed as inhibition of 2-MeSADP-induced beta-arrestin translocation preincubated for 30 mins followed by 2-MeSADP addition measured after 90 mins by luminescence-based topcount method; assay type: cell-based
# P2Y purinoceptor 12, sequence (Q9H244 whole entry): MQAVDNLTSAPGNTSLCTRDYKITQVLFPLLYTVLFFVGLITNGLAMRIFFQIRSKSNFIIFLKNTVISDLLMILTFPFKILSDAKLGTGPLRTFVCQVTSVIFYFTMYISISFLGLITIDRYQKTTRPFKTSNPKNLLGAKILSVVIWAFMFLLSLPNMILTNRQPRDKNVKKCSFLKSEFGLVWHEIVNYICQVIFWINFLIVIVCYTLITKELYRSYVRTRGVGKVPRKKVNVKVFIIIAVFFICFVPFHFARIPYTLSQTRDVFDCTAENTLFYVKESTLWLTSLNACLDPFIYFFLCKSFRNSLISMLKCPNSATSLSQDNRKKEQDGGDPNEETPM
# P2Y purinoceptor 4 [4] = target: T1, P2Y purinoceptor 4; assay: Antagonist activity at human P2Y4 receptor transfected in human 1321N1 cells assessed as inhibition of UTP-activated intracellular calcium mobilization at 100 uM preincubated for 30 mins followed by UTP addition by fluo-4-dye based fluorescence assay; assay type: functional, cell-based
# P2Y purinoceptor 1 [5] = target: T2, P2Y purinoceptor 1; assay: Antagonist activity at human P2Y1 receptor transfected in human 1321N1 cells assessed as inhibition of ADP-activated intracellular calcium mobilization at 50 uM preincubated for 30 mins followed by ADP addition by fluo-4-dye based fluorescence assay; assay type: functional, cell-based
# P2Y purinoceptor 6 [6] = target: T3, P2Y purinoceptor 6; assay: Antagonist activity at human P2Y6 receptor transfected in human 1321N1 cells assessed as inhibition of UDP-activated intracellular calcium mobilization at 50 uM preincubated for 30 mins followed by UDP addition by fluo-4-dye based fluorescence assay; assay type: functional, cell-based
# P2Y purinoceptor 4 [7] = target: T1, P2Y purinoceptor 4; assay: Antagonist activity at human P2Y4 receptor transfected in human 1321N1 cells assessed as inhibition of UTP-activated intracellular calcium mobilization at 30 uM preincubated for 30 mins followed by UTP addition by fluo-4-dye based fluorescence assay; assay type: functional, cell-based
# T1 sequence (P51582 whole entry): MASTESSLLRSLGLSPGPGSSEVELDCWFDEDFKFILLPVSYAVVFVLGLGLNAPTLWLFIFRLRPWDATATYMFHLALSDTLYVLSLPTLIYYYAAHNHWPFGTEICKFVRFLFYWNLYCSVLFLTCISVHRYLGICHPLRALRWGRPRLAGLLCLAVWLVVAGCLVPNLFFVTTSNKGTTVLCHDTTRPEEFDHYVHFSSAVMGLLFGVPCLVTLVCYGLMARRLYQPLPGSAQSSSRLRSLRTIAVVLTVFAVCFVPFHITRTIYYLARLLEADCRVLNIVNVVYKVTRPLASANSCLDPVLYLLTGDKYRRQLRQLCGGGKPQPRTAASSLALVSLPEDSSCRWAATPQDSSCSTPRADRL
Structure (SMILES),IC50 (P2Y purinoceptor 4 [1]),further results
Nc1c(S(=O)(=O)O)cc(Nc2cc(Cl)ccc2C(=O)O)c2c1C(=O)c1ccccc1C2=O,2.76 µM,
COc1ccc(Nc2cc(S(=O)(=O)O)c(N)c3c2C(=O)c2ccccc2C3=O)cc1OC,4.98 µM,
Nc1c(S(=O)(=O)O)cc(NCCc2ccccc2)c2c1C(=O)c1ccccc1C2=O,7.18 µM,
Cc1ccc(Nc2cc(S(=O)(=O)O)c(N)c3c2C(=O)c2ccccc2C3=O)cc1,2.82 µM,
Nc1c(S(=O)(=O)O)cc(Nc2ccc(Cl)cc2)c2c1C(=O)c1ccccc1C2=O,3.03 µM,
Nc1c(S(=O)(=O)O)cc(Nc2ccccc2)c2c1C(=O)c1ccccc1C2=O [ACID BLUE 25],1.97 to 3.1 µM,IC50 (P2Y purinoceptor 1 [2]): 17.6 µM; IC50 (P2Y purinoceptor 6 [3]): 2.79 µM; IC50 (P2Y purinoceptor 2): 17.1 µM; IC50 (P2Y purinoceptor 12): 3.12 µM
Nc1c(S(=O)(=O)O)cc(Nc2ccccc2Cl)c2c1C(=O)c1ccccc1C2=O,9.34 µM,
CCc1ccccc1Nc1cc(S(=O)(=O)O)c(N)c2c1C(=O)c1ccccc1C2=O,3.53 µM,
Nc1c(S(=O)(=O)O)cc(Nc2ccc(Nc3nc(Cl)nc(Nc4ccc(S(=O)(=O)O)cc4)n3)c(S(=O)(=O)O)c2)c2c1C(=O)c1ccccc1C2=O,0.625 µM,
Cc1cc(C)cc(Nc2cc(S(=O)(=O)O)c(N)c3c2C(=O)c2ccccc2C3=O)c1,6.45 µM,
COc1ccccc1Nc1cc(S(=O)(=O)O)c(N)c2c1C(=O)c1ccccc1C2=O,3.98 µM,
Nc1c(S(=O)(=O)O)cc(Nc2ccc(F)cc2C(=O)O)c2c1C(=O)c1ccccc1C2=O,> 100 µM,
Nc1c(S(=O)(=O)O)cc(Nc2ccc(Nc3nc(Cl)nc(Nc4cccc(S(=O)(=O)O)c4)n3)c(S(=O)(=O)O)c2)c2c1C(=O)c1ccccc1C2=O [RB 2],1.14 µM,
COc1ccc(Nc2cc(S(=O)(=O)O)c(N)c3c2C(=O)c2ccccc2C3=O)cc1,2.59 µM,
Nc1c(S(=O)(=O)O)cc(Nc2ccc(O)cc2C(=O)O)c2c1C(=O)c1ccccc1C2=O,21.1 µM,
Cc1ccc(C)c(Sc2ccc(Nc3cc(S(=O)(=O)O)c(N)c4c3C(=O)c3ccccc3C4=O)cc2)c1,0.395 µM,IC50 (P2Y purinoceptor 1 [2]): 2.72 µM; IC50 (P2Y purinoceptor 6 [3]): 2.67 µM; IC50 (P2Y purinoceptor 2): 6.52 µM; IC50 (P2Y purinoceptor 12): 2.96 µM
CCc1cccc(Nc2cc(S(=O)(=O)O)c(N)c3c2C(=O)c2ccccc2C3=O)c1,1.51 µM,

Structure (SMILES),IC50 (P2Y purinoceptor 4 [1]),further results
Cc1cc(Nc2ccc(F)cc2C(=O)O)c2c(c1N)C(=O)c1ccccc1C2=O,100 µM,inhibition (P2Y purinoceptor 4 [4]): 57%
Cc1cccc(Nc2cc(S(=O)(=O)O)c(N)c3c2C(=O)c2ccccc2C3=O)c1C,2.63 µM,
Cc1cc(Nc2cc(S(=O)(=O)O)c(N)c3c2C(=O)c2ccccc2C3=O)ccc1O,0.746 µM,IC50 (P2Y purinoceptor 1 [2]): 7.65 µM; IC50 (P2Y purinoceptor 6 [3]): 4.75 µM; IC50 (P2Y purinoceptor 2): 16.4 µM; IC50 (P2Y purinoceptor 12): 0.0604 µM
Nc1c(S(=O)(=O)O)cc(Nc2cccc3ccccc23)c2c1C(=O)c1ccccc1C2=O,7.42 µM,
COc1cc(Nc2cc(S(=O)(=O)O)c(N)c3c2C(=O)c2ccccc2C3=O)ccc1Cl,3.37 µM,
CCc1ccc(Nc2cc(S(=O)(=O)O)c(N)c3c2C(=O)c2ccccc2C3=O)cc1,3.21 µM,
COc1cc(Nc2cc(S(=O)(=O)O)c(N)c3c2C(=O)c2ccccc2C3=O)ccc1F,1.54 µM,
Nc1c(S(=O)(=O)O)cc(Nc2ccc(SCc3cccnc3)cc2)c2c1C(=O)c1ccccc1C2=O,0.409 µM,IC50 (P2Y purinoceptor 1 [2]): 25 µM; inhibition (P2Y purinoceptor 1 [5]): 61%; IC50 (P2Y purinoceptor 6 [3]): > 100 µM; inhibition (P2Y purinoceptor 6 [6]): 12%; IC50 (P2Y purinoceptor 2): 13.1 µM; IC50 (P2Y purinoceptor 12): 3.59 µM
Cc1cc(Nc2cccc(F)c2)c2c(c1N)C(=O)c1ccccc1C2=O,> 30 µM,inhibition (P2Y purinoceptor 4 [7]): -4%
Nc1c(S(=O)(=O)O)cc(Nc2ccc(Br)cc2)c2c1C(=O)c1ccccc1C2=O,3.3 µM,
Nc1c(S(=O)(=O)O)cc(Nc2ccc(C(=O)O)cc2)c2c1C(=O)c1ccccc1C2=O,30 µM,inhibition (P2Y purinoceptor 4 [7]): 57%
Nc1c(S(=O)(=O)O)cc(Nc2ccc(Cl)cc2C(=O)O)c2c1C(=O)c1ccccc1C2=O,> 100 µM,inhibition (P2Y purinoceptor 4 [4]): 31%
Nc1c(S(=O)(=O)O)cc(Nc2ccc([N+](=O)[O-])cc2C(=O)O)c2c1C(=O)c1ccccc1C2=O,> 30 µM,inhibition (P2Y purinoceptor 4 [7]): 30%
Nc1c(S(=O)(=O)O)cc(Nc2cc(F)ccc2C(=O)O)c2c1C(=O)c1ccccc1C2=O,> 100 µM,inhibition (P2Y purinoceptor 4 [4]): 33%
Nc1c(S(=O)(=O)O)cc(Nc2ccc(O)cc2)c2c1C(=O)c1ccccc1C2=O,3.16 µM,
Nc1c(S(=O)(=O)O)cc(Nc2ccccc2C(=O)O)c2c1C(=O)c1ccccc1C2=O,6.1 µM,

# Source: ChEMBL document CHEMBL4007497, “Development of Potent and Selective Antagonists for the UTP-Activated P2Y4 Receptor” (J Med Chem, 2017)
